Marks after values point to notes of the source that are not given here. Where no end group is shown, it is not given here.
Columns and labels:
[1] = pH at which 50% of peptides are in the α-helical membrane inserted state; ref Vasquez-Montes et al. (2018); cited from earlier work
[2] = Tryptophan fluorescence emission maximum; assay type: physicochemical; details: POPC LUVs, pH 8.0 and pH 4.0, Trp fluorescence
[3] = system: EGFR phosphorylation (Tyr-1068 and Tyr-1173) in HSC3 cells expressing wild-type PTPRJ; details: 10 μM, 1-h treatment; ref Bloch et al., 2019; cited from earlier work
[4] = system: HSC3 cells ectopically expressing PTPRJ; details: 10 μM, 1-h treatment; ref Bloch et al., 2019; cited from earlier work
[5] = system: HSC3 cells expressing PTPRJ ectopically; assay: Cell viability assay; assay type: cell-based, human; details: 72 h recovery, MTT, n = 9
Summary of the method: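 HSC3 cells engineered to express wild-type PTPRJ, grown in high-glucose DMEM with 10% FBS at 37°C and 5% CO₂, seeded at 5000 cells/well overnight. Peptide in serum-free medium for 5 min at 37°C. Medium then acidified to target pH with citric acid-buffered medium (pH 2.0) for 10 min. Cells washed, then 72 h recovery in complete DMEM. MTT read-out, normalized to medium-only pH 7.4 cells. […]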

HSC3 cells = assay: Lactate dehydrogenase release assay; assay type: cell-based, human; details: 10 μM, 1 h, pH 7.4, 5.5 or 5.0, mean ± S.D., n = 3
[6] = Solubility in aqueous buffer; assay type: physicochemical; details: peptides solubilized to 20 μM in 5 mM sodium phosphate pH 8.0
[7] = system: EGFR phosphorylation (Tyr-1068 and Tyr-1173) in HSC3 cells expressing wild-type PTPRJ; assay: EGFR Tyr phosphorylation level by immunoblotting; assay type: cell-based, human; details: 10 μM, 10 min, indicated pHs (7.4, 5.5, 5.0), then EGF
Summary of the method: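 HSC3 cells engineered to express wild-type PTPRJ, seeded and grown overnight, then serum-starved 2 h. Peptide in serum-free medium for 5 min at 37°C; medium acidified with citrate-buffered medium (pH 2.0) to reach final 10 μM; 10 min at 37°C; then EGF 10 ng/mL for 10 min. Lysates immunoblotted for pY1068, pY1173 and total EGFR; chemiluminescence; densitometric phospho/total ratio, mean values.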

[8] = system: HSC3 cells ectopically expressing PTPRJ; assay: Wound healing scratch assay; assay type: cell-based, human; details: 10 μM, 10 min, n = 8-11
Summary of the method: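 PTPRJ-expressing HSC3 monolayers, confluent at 24 h, serum-starved 2 h. Peptide added in serum-free medium at pH 7.4 (5 min, 37°C), then pH lowered with citrate-buffered medium (pH 2.0) to reach final concentration; 10 min exposure. Monolayer scratched, then complete medium with EGF 50 ng/mL, 37°C, 10 h. Closure taken as percent area change from start to end, normalized to cells treated at pH 7.4.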

AAEQNPIYWARYDWLFTTPLLLLDLALLVDADEGG [pHLIP(WT‐Ala)]
pK50 [1]: 6.1 ^b

DDDDDDTTLLLLS DIGA IMWVSLVDLIADADEG [hybrid1]
partitioning into the lipid bilayer [2]: does not partition into the lipid bilayer

KKTTLLLL S SIG A IMW V SLVCLIAVKGSNKK [RJbinder]
decrease in phosphorylation at Tyr-1068 and Tyr-117 [3]: 20%–30% | decrease in cell migration [4]: 20%

AAEQNPIYWARYDWLFTTGLLLLDLALLVDADEGG [pHLIP(P20G)]
pK50 [1]: 7.2 ^b

DDTTLLLLSEIGAGMWVSLVELIADADEG [hybrid7]
cell viability ([5]; pH 5.5, 10 μM, 10 min treatment): 20% | release of LDH (membrane integrity) (HSC3 cells): Neither hybrid7 nor low pH treatment causes a significant release of LDH | solubility in aqueous buffer [6]: readily soluble in aqueous buffer

DDTTLLLLSEIGLGMWVSLVELIADADEG [hybrid7‐control]
effect on cell viability ([5]; pH 7.4 or 5.5, 10 min treatment): had no effect at either high or acidic pH | change in EGFR phosphorylation level [7]: no changes in phosphorylation level | decrease / inhibition in cell migration (wound closure) ([8]; pH 5.0, EGF 50 ng/mL 10 h): 30% | effect on cell migration (wound closure) ([8]; pH 5.5, EGF 50 ng/mL 10 h): does not result in any effect
